ARFGAP1 inhibitor: rat ARFGAP1 inhibition; inhibition, % at 16.5 µM; Arfgap1-stimulated ARF1 GTP hydrolysis, GDP FP detection; actives 0.26% (n = 360,000);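 active = inhibition above a per-plate limit, mean inhibition of low control wells plus 3 SD, cut at about 25% in these data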
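Material: rat Arfgap1 GAP domain (His6, aa 1-136), purified enzyme. Also added: human ARF1(Δ1-17)-GTP substrate. Compound dosing: 16.5 µM single point, 1.26% DMSO. Timing: enzyme reaction 120 min at 25 °C after 20 min preincubation. Signal: GDP detection by fluorescence polarization. Read-out basis: percent inhibition of GAP-stimulated GDP formation, scaled between DMSO and no-Arfgap1 medians.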
ASAP1 GAP inh: inhibitors of human ASAP1 ArfGAP activity. Q9ULH1. ASAP1-stimulated ARF1 GTP hydrolysis, GDP FP detection. inhibition, % at 16.5 µM. actives 0.19% (n = 360,000). AID 624377; in the data active = inhibition above about 25%
Granule exo inh: lytic granule exocytosis inhibition. TALL-104 LAMP-1 surface exposure, flow cytometry; cells stimulated with thapsigargin and PMA. inhibition, % at 10 µM. actives 0.66% (n = 360,000). AID 651702;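 active = inhibition above about 55%, limit read from the data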
V-ATPase pHluor: yeast V-ATPase proton transport regulation by pHLuorin | S. cerevisiae, pHLuorin cytosolic pH fluorescence | response, % at 10 µM | actives 0.37% (n = 350,000) | AID 504577; in the data active = response mostly above about 7.3%, no sharp cut-off; inactive = mostly below about 5.4%; note: actives read high
CendR NRP1 mod: modulators of CendR peptide binding to human neuropilin-1 | O14786 | actives 0.85% (n = 360,000) | FAM-RPARPAR peptide binding to NRP-1, fluorescence polarization | inhibition, % at 25 µM;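 active = inhibition or corrected inhibition above about 18%, plus a signal ratio from 0.5 to 1.5, limit read from the data, passing the limit was not always enough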
Granule exo CP1: lytic granule exocytosis inhibition. shares compounds with Granule exo inh. TALL-104 cells, LAMP-1 externalization, flow cytometry; stimulated with PMA plus thapsigargin. inhibition, % at 10 µM. actives 11% (n = 1,500). AID 651954; in the data active = inhibition above about 60%
A number is an active result. Sampled rows, rich in hits. Any-hit rate of the full collection: about 2.2%.

COCC(=O)N(C)CC1CCCN(CCc2ccccc2OC)C1 (centres undefined) was read as ARFGAP1 inhibitor inactive, ASAP1 GAP inh inactive, Granule exo inh inactive, V-ATPase pHluor inactive and CendR NRP1 mod inactive.
CCCS(=O)(=O)N1CCCC(C(=O)Oc2ccccc2Cl)C1 (centres undefined) was read as ARFGAP1 inhibitor inactive, ASAP1 GAP inh inactive, Granule exo inh 68, V-ATPase pHluor inactive, CendR NRP1 mod inactive and Granule exo CP1 inactive.
Screening O=C(Nc1ccc(N2CCN(c3ncccc3C(F)(F)F)CC2)nc1)c1cccs1 returned ARFGAP1 inhibitor inactive, ASAP1 GAP inh inactive, Granule exo inh 75, V-ATPase pHluor inactive, CendR NRP1 mod inactive and Granule exo CP1 inactive.
CCOc1ccccc1N(C(=O)c1snc(C(N)=O)c1N)C(CC)C(=O)NC1CCCC1 (centres undefined) was read as ARFGAP1 inhibitor inactive, ASAP1 GAP inh inactive, Granule exo inh 60, V-ATPase pHluor inactive, CendR NRP1 mod inactive and Granule exo CP1 inactive.
`CC(C)(C)NC(=O)CN1C(=O)NC(c2ccccc2)(c2ccccc2)C1=O` gave ARFGAP1 inhibitor inactive, ASAP1 GAP inh inactive, Granule exo inh 85, V-ATPase pHluor inactive, CendR NRP1 mod inactive and Granule exo CP1 inactive.
Screening CCCCNC(=O)C[C@H]1C[C@@]2(C(=O)OC)C(=C[C@H](C(C)(C)C)O[C@@H]2C)N(CCC2=CCCCC2)C1=O returned ARFGAP1 inhibitor inactive and ASAP1 GAP inh inactive.
N#CCC(=O)N/N=C/c1cn(Cc2ccccc2C#N)c2ccccc12 was read as ARFGAP1 inhibitor inactive, ASAP1 GAP inh inactive, Granule exo inh inactive, V-ATPase pHluor inactive and CendR NRP1 mod inactive.
For Cc1nc(C(=O)NC2CCCCC2)sc1C1(C)CC(c2cccc([N+](=O)[O-])c2)=NO1 (centres undefined) the results were ARFGAP1 inhibitor inactive, ASAP1 GAP inh inactive, Granule exo inh inactive, V-ATPase pHluor inactive and CendR NRP1 mod inactive.
O=C(O)c1cccc(-n2sc3ccccc3c2=O)c1 was read as ARFGAP1 inhibitor inactive, ASAP1 GAP inh inactive, Granule exo inh inactive, V-ATPase pHluor inactive and CendR NRP1 mod inactive.
Cc1oc(-c2ccc(Cl)cc2)nc1CS(=O)CC(=O)NCCCN1CCN(Cc2ccccc2)CC1 (centres undefined) was read as ARFGAP1 inhibitor inactive, ASAP1 GAP inh inactive, Granule exo inh 75, V-ATPase pHluor inactive, CendR NRP1 mod inactive and Granule exo CP1 inactive.
`CC(C)CCNC(=O)C1CCN(Cc2cccc(OCc3ccccc3)c2)CC1` gave ARFGAP1 inhibitor inactive, ASAP1 GAP inh inactive, Granule exo inh 69, V-ATPase pHluor inactive, CendR NRP1 mod inactive and Granule exo CP1 inactive.
Screening COc1ccc2cc(S(=O)(=O)N3CCCC3)ccc2c1 returned ARFGAP1 inhibitor inactive, ASAP1 GAP inh inactive, Granule exo inh inactive, V-ATPase pHluor inactive and CendR NRP1 mod inactive.
`COc1cc(OC)cc(C(=O)NCCCCc2ccccc2)c1` gave ARFGAP1 inhibitor inactive, ASAP1 GAP inh inactive, Granule exo inh inactive, V-ATPase pHluor inactive and CendR NRP1 mod inactive.
Screening COc1ccc(C(CCNCc2ccc(N(C)C)cc2)C(C)C)cc1 (centres undefined) returned ARFGAP1 inhibitor inactive, ASAP1 GAP inh inactive, Granule exo inh 69, V-ATPase pHluor inactive, CendR NRP1 mod inactive and Granule exo CP1 inactive.
Cc1onc(-c2ccccc2Cl)c1C(=O)N1CCC(Cc2ccccc2)CC1 was read as ARFGAP1 inhibitor inactive, ASAP1 GAP inh inactive, Granule exo inh 84, V-ATPase pHluor inactive, CendR NRP1 mod inactive and Granule exo CP1 inactive.
Screening O=C(OCc1ccccc1)N1Cc2ccnnc2CC1c1ccccc1-c1ccc(C(F)(F)F)cc1 (centres undefined) returned ARFGAP1 inhibitor inactive and ASAP1 GAP inh inactive.
Screening COc1cc(C)cc(OC)c1OCC(=O)Nc1cc(C)on1 returned ARFGAP1 inhibitor inactive, ASAP1 GAP inh inactive, Granule exo inh 69, V-ATPase pHluor inactive, CendR NRP1 mod inactive and Granule exo CP1 inactive.
Screening Cc1cc(-c2ccc(S(=O)(=O)NCc3ccc(F)cc3)cc2)on1 returned ARFGAP1 inhibitor inactive, ASAP1 GAP inh inactive, Granule exo inh inactive, V-ATPase pHluor inactive and CendR NRP1 mod inactive.
COc1cc2ccccc2nn1 was read as ARFGAP1 inhibitor inactive, ASAP1 GAP inh inactive, Granule exo inh inactive, V-ATPase pHluor inactive and CendR NRP1 mod inactive.
`O=C(Cc1cccs1)Nc1nc(-c2ccc(F)cc2F)cs1` gave ARFGAP1 inhibitor inactive, ASAP1 GAP inh inactive, Granule exo inh 64, V-ATPase pHluor inactive, CendR NRP1 mod inactive and Granule exo CP1 inactive.
O=C(NCCCCc1ccccc1)c1cccc(NC(=O)c2ccccc2)c1 was read as ARFGAP1 inhibitor inactive, ASAP1 GAP inh inactive, Granule exo inh inactive, V-ATPase pHluor inactive and CendR NRP1 mod inactive.
Screening CCCn1nc2cc(C(=O)NCCCCc3ccccc3)ccc2c1OCC returned ARFGAP1 inhibitor inactive, ASAP1 GAP inh inactive, Granule exo inh 87, V-ATPase pHluor inactive, CendR NRP1 mod inactive and Granule exo CP1 inactive.
For O=c1c2ccccc2sn1-c1ccccc1F the results were ARFGAP1 inhibitor inactive, ASAP1 GAP inh inactive, Granule exo inh 69, V-ATPase pHluor inactive, CendR NRP1 mod inactive and Granule exo CP1 102.
COc1ccc(C(=O)OCC(=O)Nc2ccc3c(c2)OCO3)cc1S(=O)(=O)N1CCOCC1 was read as ARFGAP1 inhibitor inactive, ASAP1 GAP inh inactive, Granule exo inh inactive, V-ATPase pHluor inactive and CendR NRP1 mod inactive.
For O=C(Nc1nnc(SCc2ccccc2)s1)c1cccs1 the results were ARFGAP1 inhibitor inactive, ASAP1 GAP inh inactive, Granule exo inh inactive, V-ATPase pHluor inactive and CendR NRP1 mod inactive.
`CN1C(=O)[C@@]2(O[C@H]3C=CC=CN3C3=C2C(=O)CCC3)c2cc([N+](=O)[O-])ccc21` gave ARFGAP1 inhibitor inactive and ASAP1 GAP inh inactive.
CC(=O)N/N=C/c1cc([N+](=O)[O-])ccc1OCCOc1ccccc1 was read as ARFGAP1 inhibitor inactive, ASAP1 GAP inh inactive, Granule exo inh inactive, V-ATPase pHluor inactive and CendR NRP1 mod inactive.
O=S1(=O)CCOC[C@H](Cc2ccccc2)N1Cc1cccc(Cl)c1 was read as ARFGAP1 inhibitor inactive, ASAP1 GAP inh inactive, Granule exo inh inactive, V-ATPase pHluor inactive and CendR NRP1 mod inactive.

High-throughput results as filed in PubChem.
